Measurements: ChEMBL document CHEMBL1671700, “Structure-activity analysis of vinylogous urea inhibitors of human immunodeficiency virus-encoded ribonuclease H” (Antimicrob Agents Chemother, 2010)
Activity calls are given as the source filed them. The calls are words filed in the database; no cut-off is given here.

Columns and labels:
[1] = target: T1, Human immunodeficiency virus type 1 reverse transcriptase (Human immunodeficiency virus 1, UniProt Q72547); assay: Inhibition of RNase H activity of HIV-1 HXB2 reverse transcriptase p66/p51 after 10 mins by fluorescence spectrophotometry
Procedure, shortened: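 His-p66/His-p51 RT from HIV-1 HXB2, 250 ng, with 250 nM 18-nt 3′-fluorescein RNA annealed to 5′-dabsyl DNA. Hydrolysis started by adding hybrid. 37°C, fluorescence (ex 475/em 520 nm) read every minute for 10 min. Percent inhibition from initial rates, plotted against log concentration. Triplicate.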

[2] = system: Human immunodeficiency virus 1; assay: Antiviral activity against HIV-1 isolate RF infected in human CEM-SS cells assessed as inhibition of virus induced cytopathic effect by XTT assay; format: functional, organism-based; details: Human immunodeficiency virus 1, isolate RF
Procedure, shortened: (§1)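 HIV-1 RF isolate in human T-cell line CEM-SS; XTT-based cell viability read-out following Weislow et al.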

[3] = Cytotoxicity against human CEM-SS cells by XTT assay; format: cell-based; procedure, shortened: as §1
[4] = target: Human immunodeficiency virus type 1 reverse transcriptase (Human immunodeficiency virus 1) (UniProt Q72547); assay: Binding affinity to HIV-1 HXB2 reverse transcriptase p66/p51 assessed as changes in enzyme orientation on polypurine tract-containing RNA-DNA hybrid by FRET assay
Procedure, shortened: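 Single-molecule FRET. Substrate: 21-nt PPT:D2 RNA-DNA primer annealed at 1.2:1 to a biotinylated 50-nt DNA template. Cy5 acceptor near the template 3′ end; Cy3 donor on the RNase H C terminus of p66. His-p66/His-p51 RT is from the HXB2 isolate. Inhibitor was added at 10 μM final.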

[5] = target: Human immunodeficiency virus type 1 reverse transcriptase (Human immunodeficiency virus 1) (UniProt Q72547); assay: Inhibition of DNA-dependent DNA polymerase activity of HIV1 HXB2 reverse transcriptase p66/p51at 50 uM after 10 mins by fluorescence spectrophotometry
Reverse transcriptase = Reverse transcriptase (Human immunodeficiency virus 2, UniProt Q06347); assay: Inhibition of RNase H activity of HIV-2 reverse transcriptase
[6] = target: T1, Human immunodeficiency virus type 1 reverse transcriptase; assay: Inhibition of RNase H activity of HIV-1 reverse transcriptase
Procedure, shortened: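 Recombinant His-p66/His-p51 RT (HXB2) was mixed with inhibitor in DMSO, then the reaction was started with 18-bp hybrid (3′-fluorescein RNA/5′-dabsyl DNA). Run at 37°C for 10 min, read ex 475/em 520 nm every minute. IC50 from initial-rate % inhibition vs log[inhibitor], triplicate.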

[7] = target: Human immunodeficiency virus type 1 reverse transcriptase (Human immunodeficiency virus 1) (UniProt Q72547); assay: Binding affinity to HIV-1 HXB2 reverse transcriptase p66/p51 at increased temperature by Van't Hoff analysis
Procedure, shortened: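 His-p66/His-p51 RT (4 nM) and RNA-DNA hybrid (250 nM) were run at 20, 25, 30 and 35°C. The reaction was started with substrate, incubated 30 min and quenched with EDTA. Product fluorescence was read, with quadruplicate dose-response curves at each temperature. Ki was fitted as v_i/v_o = 1/[1 + ([I]/Ki)], simple nontight-binding inhibition.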

[8] = target: Human immunodeficiency virus type 1 reverse transcriptase (Human immunodeficiency virus 1) (UniProt Q72547); assay: Inhibition of RNase H activity of HIV-1 HXB2 reverse transcriptase p66/p51 pre-incubated with RNA-DNA hybrid followed by addition of compound and magnesium ions
[9] = target: Human immunodeficiency virus type 1 reverse transcriptase (Human immunodeficiency virus 1) (UniProt Q72547); assay: Inhibition of RNase H activity of HIV-1 HXB2 reverse transcriptase p66/p51 preincubated with compound and RNA-DNA hybrid substrate followed by addition of magnesium ions

Reverse transcriptase, sequence (Q06347 whole entry): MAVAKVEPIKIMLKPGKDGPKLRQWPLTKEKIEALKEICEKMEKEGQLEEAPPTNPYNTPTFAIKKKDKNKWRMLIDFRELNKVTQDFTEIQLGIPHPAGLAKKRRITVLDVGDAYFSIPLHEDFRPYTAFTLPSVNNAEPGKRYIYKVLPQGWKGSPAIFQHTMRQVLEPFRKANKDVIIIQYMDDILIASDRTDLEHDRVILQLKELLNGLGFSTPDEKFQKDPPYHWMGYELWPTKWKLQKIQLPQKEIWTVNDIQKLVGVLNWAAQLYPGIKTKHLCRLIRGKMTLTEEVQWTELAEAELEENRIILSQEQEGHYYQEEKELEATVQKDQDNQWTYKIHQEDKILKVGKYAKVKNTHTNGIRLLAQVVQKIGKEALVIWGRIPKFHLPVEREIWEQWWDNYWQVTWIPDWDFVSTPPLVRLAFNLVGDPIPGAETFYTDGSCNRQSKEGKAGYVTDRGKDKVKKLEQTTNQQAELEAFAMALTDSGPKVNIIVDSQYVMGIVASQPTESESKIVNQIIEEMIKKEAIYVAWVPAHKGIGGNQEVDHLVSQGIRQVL

Cc1sc(NC(=O)c2ccc3c(c2)OCO3)c(C(N)=O)c1C
IC50 [1]: 5.1 µM
IC50 [2]: 19 µM
CC50 [3]: 38 µM

Cc1sc(NC(=O)C2CC3CCC2C3)c(C(N)=O)c1C (centres undefined)
IC50 [1]: 21 µM

CCOc1ccc(NC(=O)c2c(NC(=O)c3ccco3)sc3c2CCCCC3)cc1
IC50 [1]: 4.2 µM

Cc1sc2nc(-c3ccc([N+](=O)[O-])cc3)[nH]c(=O)c2c1C
IC50 [1]: 0.85 µM
Activity [4]: Active
inhibition [5]: inactive

Cc1sc(NC(=O)c2ccc(Br)o2)c(C(N)=O)c1C
IC50 [1]: 1.7 µM

O=C(Nc1sc2c(c1C(=O)Nc1cccc3ccccc13)CCCCC2)c1ccccc1F
IC50 [1]: > 500 µM

Cc1ccc(NC(=O)c2c(NC(=O)c3ccccc3F)sc3c2CCCCC3)cc1
IC50 [1]: > 500 µM

COc1ccc(-c2nc3sc(C)c(C)c3c(=O)[nH]2)cc1
IC50 [1]: > 100 µM

Cc1sc(N)c(C(N)=O)c1C
IC50 [1]: > 500 µM

NC(=O)c1c(N)sc2c1CCC2
IC50 [1]: > 500 µM

CC(C)c1ccc(O)c(=O)c(O)c1 [BETA-THUJAPLICINOL]
IC50 (Reverse transcriptase): 0.25 µM
IC50 [6]: 0.25 µM
Activity [7]: inactive

CCOc1ccc(NC(=O)c2c(NC(=O)c3ccccc3)sc3c2CCCCC3)cc1
IC50 [1]: > 500 µM

Cc1sc(NC(=O)c2cccc([N+](=O)[O-])c2)c(C(N)=O)c1C
IC50 [1]: 1.3 µM
Activity [4]: Active

NC(=O)c1ccsc1N
IC50 [1]: > 500 µM

NC(=O)c1c(N)sc2c1CCCCC2
inhibition [8]: inactive
inhibition [9]: Active
Activity [4]: Active
IC50 [2]: 4.3 µM
CC50 [3]: 19.9 µM
Activity [7]: inactive

Cc1sc(NC(=O)C2CCCO2)c(C(N)=O)c1C (centres undefined)
IC50 [1]: 27.3 µM

COc1ccccc1NC(=O)c1c(NC(=O)Cc2ccccc2)sc2c1CCCCC2
IC50 [1]: > 500 µM
IC50 [2]: 54 µM
CC50 [3]: 141 µM

Cc1ccc(C(=O)Nc2sc(C)c(C)c2C(N)=O)cc1
IC50 [1]: 2.8 µM

Cc1onc(-c2ccccc2)c1C(=O)Nc1sc(C)c(C)c1C(N)=O
IC50 [1]: 2.9 µM

Cc1sc(NC(=O)c2ccco2)c(C(N)=O)c1C
IC50 [1]: 3.4 µM

Cc1cc(Cl)ccc1CCC(=O)Nc1sc(C)c(C)c1C(N)=O
IC50 [1]: > 500 µM

NC(=O)c1c(NC(=O)COc2ccccc2)sc2c1CCCCC2
IC50 [1]: 6.9 µM

NC(=O)c1c(N)sc2c1CCCC2
IC50 [1]: 14 µM

Cc1sc2nc(-c3ccccc3)[nH]c(=O)c2c1C
IC50 [1]: > 100 µM

NC(=O)c1c(N)sc2c1CCCCCC2
IC50 [1]: > 500 µM
